# A selection: hits, their analogues and other compounds. The true share with any hit is near 4.8%.
# CSC inhib = cancer stem cell viability inhibitors, primary screen, luminescence; 300,000 compounds, 1.1% hits; cancer stem cell-like cells viability; inhibition, % at 7.5 µM; in the data active = inhibition above about 75%; tested in HMLE shEcad cells
# Mot1-301 SUMO = yeast Mot1-301 growth rescue at high temperature, primary screen, SUMOylation pathway inhibitor project, S. cerevisiae, ATP luminescence, 38.5C; S. cerevisiae Mot1-301 growth rescue; percent above DMSO median, 100 means doubled; 320,000 compounds, 1% hits; growth rescue, % at 18.8 µM;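 active = every valid replicate shows activation above 250% relative to neutral control wells; inactive = the rest, any valid replicate at or below 250%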;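 note: OY570 slx delta 5 strain wells were the positive control but not used for scaling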
# Efflux pump mplx = inhibitors of Candida efflux pumps in yeast, primary screen, S. cerevisiae, Nile Red, multiplex. S. cerevisiae Candida pump triplex. inhibition, % at 10 µM. 330,000 compounds, 0.44% hits. AID 485275, 2010;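 active = plate passing quality check with inhibition over a set limit, or well fluorescence over plate mean plus 4 SD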;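 note: Nile Red retained in pooled yeast measured as flow cytometry median fluorescence; 0% = buffer negative control and 100% = Enniatin B positive control; higher means more Nile Red kept so more efflux inhibition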
# Beta cell apopt = inhibitors of cytokine-induced beta cell apoptosis, primary screen, luminescence; INS-1E cytokine-induced death, ATP luminescence, 48 h; percent of positive-control rescue, neutral wells zero; protection from apoptosis, % (concentration not given with the values); 300,000 compounds, 0.8% hits;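 active = Every replicate reaches about 75%, or at least half do and their mean reaches it too, limit read from the data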;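 note: 0% = cytokine-treated negative control wells and 100% = positive control rescue; higher means more ATP so stronger rescue from cytokine killing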
# T cruzi inh = inhibitors of intracellular T. cruzi growth, primary screen, luminescence, NIH3T3 host cells. T. cruzi beta-gal in NIH3T3, 90 h. inhibition, % (test concentration not listed). 300,000 compounds, 1.4% hits;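 active = mean inhibition across valid replicates above about 55%, limit read from the data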;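 note: signal also drops with host cell toxicity which is not excluded here; 0% = plate median of DMSO wells and 100% = zero luminescence signal; higher percent means less beta-gal luminescence so fewer parasites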
#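 Assay system: NIH/3T3 fibroblasts plus reporter T. cruzi. Amount: NIH/3T3 cells, 5,000 per well. Buffer or medium: DMEM, 2% fetal bovine serum. Doses: compound pinned at 50 nL/well, DMSO. Schedule: ≥90 h infection period, 3 h prior cell attachment. Signal: luminescent β-galactosidase signal after 60 min lysis. Read-out: parasite load inhibition, %.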
# WT yeast gro inh = growth inhibition of WT strain, primary screen, mitochondrial fusion inhibitor project, WT and mutant strains, chemical genetic. mitochondrial fusion phenotypic screen. inhibition, % at 10 µM. 190,000 compounds, 2.1% hits. AID 1362, 2008; in the data active = inhibition above about 58%; tested in S. cerevisiae
# Starred values were filed as active, the others as inactive; . = no result shown.
SMILES,CSC inhib,Mot1-301 SUMO,Efflux pump mplx,Beta cell apopt,T cruzi inh,WT yeast gro inh
CCOC(=O)C1CCN(CC(=O)N(CC(C)C)c2c(N)n(CC(C)C)c(=O)[nH]c2=O)CC1,-5,-14,0,-2,-20,10
CCCc1cc(=O)[nH]c(SCC(=O)N(CCOC)c2c(N)n(Cc3ccccc3)c(=O)[nH]c2=O)n1,-4,-6,0,-1,-6,.
Cc1nc(Nc2ccc(Cl)cc2Cl)sc1C(=O)Nc1ccccc1,83*,.,1,11,-6,71*
CCCOc1ccc(N2C(=O)CC(SC(=N)N3N=C(c4ccccc4)CC3c3ccccc3)C2=O)cc1 (configuration not stated),-9,-6,0,29,68*,-13
CNC1=C([N+](=O)[O-])CC([N+](=O)[O-])=C(N2CCNCC2)N1C,-2,7,0,-4,-1,12
O=C(NCc1nc(-c2ccc(C(F)(F)F)cc2)no1)Nc1ccc(OC(F)(F)F)cc1,109*,-1,0,0,25,.
O=C(Cn1c(-c2ccccc2)c[n+]2ccsc12)c1ccc([N+](=O)[O-])cc1,22,834,0,94*,75*,-5
O=C(Nc1cccc(Cl)c1)Nn1cnnc1,-13,-5,1,0,-16,.
COCc1nnc(NC(=O)COc2ccc3c(c2)OCO3)s1,-3,0,0,-5,-10,.
CCCCn1c(N)c(N(CCOC)C(=O)c2ccc(C)o2)c(=O)[nH]c1=O,0,0,0,.,4,.
COc1ccc(N(CC(=O)NCc2cccs2)S(=O)(=O)c2ccc(F)cc2)cc1,.,-8,0,-6,.,.
O=C(Cc1cccc(NC(=O)C2CCN(C(=O)C3CCCCC3)CC2)c1)Nc1cccc(C(=O)N2CCCC2)c1,-20,-6,0,7,.,.
COc1ccc(C2CC(c3ccc(Br)cc3)Nc3nc(N)nn32)cc1 (configuration not stated),-19,-6,0,.,44,-5
COc1ccccc1-c1c(C)nn2c(N3CCCCCC3)cc(C)nc12,.,.,0,.,43,61*
CCOC(=O)C(=NCCCN1CCOCC1)NNc1cccc(C(F)(F)F)c1,86*,324*,0,-2,-8,47
CCC(=O)N1CCc2cc(S(=O)(=O)N3CCN(c4ccccc4Cl)CC3)ccc21,1,-14,0,-2,-9,.
COC(=O)c1cc(N2C(=O)C3C(C2=O)C2(C)C=CC3(C)O2)ccc1Cl (configuration not stated),20,425*,0,-25,22,7
O=C(c1ccc(Cl)cc1)N1CCN(c2ccc(F)cc2)CC1,-4,30,0,-9,-30,71*
COc1ccccc1C(=O)Oc1ccc2ccc(=O)oc2c1,8,8,0,-3,-6,.
CC1=C(C(=O)OCC(Br)(Br)Br)C(c2ccc(Br)cc2)NC(=O)N1CCCC(=O)O (configuration not stated),.,.,.,.,.,2
CN1CCN(C(=O)c2cc3nc(-c4ccc(F)cc4)cc(C(F)(F)F)n3n2)CC1,-9,-3,0,-1,3,-2
Cn1cnc([N+](=O)[O-])c1Oc1ccccc1,4,11,0,-3,7,-6
Cc1ccc(NNC(=O)C(O)(c2cccc(C(F)(F)F)c2)c2cccc(C(F)(F)F)c2)cc1,99*,95,0,3,39,83*
Cc1oc(CC(C)C)cc1C(=O)Nc1cccc2ccccc12,80*,228,0,-4,-32,17
CCOC(=O)CN(Cc1sccc1C)C(=O)Nc1ccc(OCC)cc1,-9,7,0,-3,20,14
Nc1c(C(=O)Nc2ccccc2)c2nc3ccccc3nc2n1-c1ccc(O)cc1,46,704,0,9,59*,.
Cc1onc(-c2ccccc2)c1C(=O)Nc1nnc(COc2ccc(Cl)cc2)s1,10,-22,0,0,-11,63*
O=C(c1cnc(-c2ccc(Cl)cc2)s1)c1ccc(Cl)cc1Cl,20,-9,0,3,-8,73*
